Hits are enriched below; roughly 2.4% of the tested compounds scored in any of these assays.
MPTP block – blocks calcium-induced mitochondrial swelling | AID 602449 | 360,000 tested, 1.4% active | isolated mouse mitochondria, Ca2+ swelling absorbance, 30 min | inhibition, % at 10 µM;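 active = inhibition of 50% or more, scaled per plate between neutral and stimulator controls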;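 note: 0% = DMSO wells given calcium and 100% = 1 mM EGTA wells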
697 NFkB inh – lowers PMA/ionomycin-induced NF-kB signal in 697 B cells. 697 B-cell NF-kB luciferase reporter, 16 h. inhibition, % at 4 µM. 330,000 tested, 0.33% active. AID 435022; in the data active = inhibition above about 35%
aDG glyco act – increases alpha dystroglycan glycosylation. Pro5-aDG cells, alpha-DG glycosylation AlphaScreen (IIH6); 0% Pro5, 100% B10-LARGE cell signal. 360,000 tested, 0.22% active. activation, % at 10 µM;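 active = activation of at least 8% versus controls, or a plate z-score of at least 8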;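 note: Pro5 are CHO cells carrying HIG-tagged alpha-DG that lacks glycosylation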
NR2E3 ag-1 – agonists of human nuclear receptor NR2E3 | GST-NR2E3/biotin-RetCOR TR-FRET, 1536-well | AID 2300 | Q9Y5X4 | 320,000 tested, 0.12% active | inhibition of corepressor binding, % at 4.78 µM;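 active = percent inhibition above the cutoff of mean plus 3 SD of all tested compounds, set per screening campaign, cut at about 20% in these data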;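 note: 0% = DMSO wells and 100% = biotin wells as full block of FRET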
Target sequence (Q9Y5X4 whole entry, looked up): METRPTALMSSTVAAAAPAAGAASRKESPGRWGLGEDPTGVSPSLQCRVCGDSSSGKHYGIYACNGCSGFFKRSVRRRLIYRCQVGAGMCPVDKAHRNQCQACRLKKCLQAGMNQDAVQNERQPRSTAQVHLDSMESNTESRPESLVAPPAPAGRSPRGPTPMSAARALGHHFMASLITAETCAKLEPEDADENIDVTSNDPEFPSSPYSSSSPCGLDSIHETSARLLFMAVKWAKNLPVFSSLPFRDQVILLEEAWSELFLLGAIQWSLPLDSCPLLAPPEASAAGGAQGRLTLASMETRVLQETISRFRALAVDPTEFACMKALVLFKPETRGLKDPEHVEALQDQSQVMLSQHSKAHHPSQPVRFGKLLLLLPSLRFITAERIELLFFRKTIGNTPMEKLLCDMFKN
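System: GST-tagged NR2E3 plus biotinylated RetCOR corepressor; Amount: 1.35 nM GST-tagged NR2E3 final; Dosing: single nominal compound dose of 4.8 µM; Schedule: 5 h incubation at 4 °C; Technique: TR-FRET with europium anti-GST and streptavidin-D2, 340 nm excitation; Controls: biotin wells as high control, 0.6% DMSO wells as low control.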
NR2E3 ag-2 – activates human NR2E3 receptor; Q9Y5X4; CHO-S Gal4-NCOR/VP16-NR2E3 two-hybrid, luciferase; inhibition of corepressor binding, % at 3.98 µM; 360,000 tested, 0.35% active;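 active = inhibition above the mean of all tested compounds plus 3 SD, cut at about 70% in these data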;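 note: 0% = DMSO with NR2E3 transfected cells and 100% = cells lacking NR2E3 construct; higher means lower luciferase signal from less NR2E3 corepressor binding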
Jurkat NFkB inh – lowers PMA/ionomycin-induced NF-kB signal in Jurkat cells; PMA/ionomycin-induced NF-kB luciferase reporter, luminescence; inhibition, % at 4 µM; 330,000 tested, 0.53% active; AID 435003; in the data active = inhibition above about 50%
Rh123 counter – membrane potential counter-screen of mitochondrial pore inhibitors; shares compounds with MPTP block; isolated mitochondria, Rhodamine 123 fluorescence; inhibition, % at 10 µM; 5,000 tested, 78% active; in the data active = inhibition above about 22%;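 note: 0% = DMSO vehicle and 100% = positive control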
MPTP swell DR – MPTP inhibition, dose response swelling confirmation. shares compounds with MPTP block. isolated mitochondria swelling, absorbance. IC50, µM. 780 tested, 58% active; in the data active = IC50 below about 20 µM
MPTP cs DR – active in counter-screen for permeability transition pore inhibitors; 780 tested, 49% active; isolated mitochondria counterscreen, fluorescence read-out; shares compounds with MPTP block; IC50, µM; in the data active = IC50 below about 80 µM
aDG glyco conf – confirmation of alpha dystroglycan glycosylation activators. shares compounds with aDG glyco act. Pro5-aDG cells, alpha-DG glycosylation, IIH6 AlphaLISA; scaled to LARGE-overexpressing B10 cells as 100%. activation, % at 10 µM (by protocol). 600 tested, 17% active. AID 651671;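 active = activation of at least 7% in one or more replicates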;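 note: cells exposed to compound for two days before detection; 0% = DMSO-treated Pro5 cells and 100% = DMSO-treated B10-LARGE cells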
Numbers without * were called inactive; i = inactive; nt = not tested or not shown; + = active, no number.

SMILES | MPTP block | 697 NFkB inh | aDG glyco act | NR2E3 ag-1 | NR2E3 ag-2 | Jurkat NFkB inh | Rh123 counter | others
CN1CCN(C2=Cc3ccccc3Sc3cc(F)c(F)cc32)CC1 | 93* | 0 | 2 | -1 | -15 | -9 | -12
CCOC(=O)c1[nH]c(C)c(/C(O)=C2\C(=O)C(=O)N(CCN3CCOCC3)C2c2cccs2)c1C (stereo unspecified) | + | -4 | 0 | 4 | -79 | 22 | 1
COc1cccc(OCC(O)CN2CCC(Cc3ccccc3)CC2)c1 (stereo unspecified) | 56* | -10 | 1 | 4 | -36 | -6 | -6 | MPTP swell DR=19*;MPTP cs DR=62*
Oc1ccc(/C=C/c2ccc3ccccc3n2)cc1 | 2 | -116 | 0 | 3 | -102 | 15 | nt
O=S(=O)(NC(=NCc1ccccc1)c1ccccc1)c1ccc(Br)cc1 | 0 | 8 | 0 | 0 | 29 | -5 | nt
COc1ccc(CNC(=O)N2CCN(c3ccccc3OC)CC2)cc1 | -1 | 10 | 0 | 0 | -12 | -15 | nt
O=C(NNC(=O)c1cccs1)c1ccc(F)cc1 | 0 | -14 | 0 | 0 | -16 | -17 | nt
O=C(NC1CCCCCC1)c1ccc(Cl)c(S(=O)(=O)N2CCOCC2)c1 | 0 | 4 | 0 | 4 | -27 | -15 | nt
Cc1cccc(NCc2nc3ccccc3n2Cc2ccccc2)c1 | 7 | -14 | 0 | -1 | -55 | -30 | nt
COCc1cc(CN2CCCC(C(=O)Nc3cccc(-n4cnnn4)c3)C2)ccc1OC (stereo unspecified) | 2 | 0 | 0 | 0 | -6 | 9 | nt
CN1C(=O)c2cccc(NCCCCCCN3C(=O)c4ccccc4C3=O)c2C1=O | 108* | -16 | 4.5* | 0 | -15 | 1 | 94* | aDG glyco conf=-1
Cc1ccc(NC(=O)CN(C)C(=O)c2cc(-c3ccccc3)nn2-c2ccccc2)cc1 | -4 | 3 | 0 | nt | 13 | -1 | nt
COc1cccc(C(C)NC(=O)Nc2cccc(C(F)(F)F)c2)c1 (stereo unspecified) | 96* | 0 | 0 | 0 | 6 | -3 | 102*
O=C1CN(S(=O)(=O)c2cc(Br)ccc2Br)CCN1 | 0 | -9 | 0 | nt | 2 | -8 | nt
O=[N+]([O-])c1cc([N+](=O)[O-])c2cccnc2c1Oc1ccccc1O | 70* | nt | 0 | 0 | -37 | nt | 80*
O=C(CN1C(=O)c2cccc([N+](=O)[O-])c2C1=O)NNC(=O)c1ccc(F)cc1 | 0 | 15 | 4 | nt | -39 | 5 | nt
COc1ccc(C(OCC(O)CNC(C)c2ccccc2)c2ccc(OC)cc2)cc1 (stereo unspecified) | 97* | 17 | 0 | 4 | -10 | 1 | -7 | MPTP swell DR=7.5*;MPTP cs DR=>80
CC1(C)N=C(N)N=C(N)N1c1ccc(CCCCc2ccccc2)cc1 | 64* | nt | 0 | nt | -33 | nt | 60*
COc1cccc(NC(=O)COC(=O)Cn2c(C)csc2=O)c1 | -1 | 11 | 0 | 1 | -26 | 1 | nt
CCc1[nH]nc(C(=O)N2CCCC(CCC(=O)N3CCN(c4ccccn4)CC3)C2)c1C (stereo unspecified) | -2 | 10 | 0 | -1 | 9 | 7 | nt
CCN(C(=O)c1cnc(NC(C)C)cc1C(F)(F)F)c1ccc(Cl)cc1 | 0 | 4 | 0 | 5 | -5 | -2 | nt

Compound activity (PubChem BioAssay)
